Test results reported in the array DNA melting data of Ke et al. (doi:10.1101/2024.01.08.574731).

Legend:
[1] = folding enthalpy; higher = less favourable; fluorescence melt of hairpins on a sequencing array, two-state fit; details: sodium 0.088 M
In short: (§1)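 Hairpins were imaged by Cy3 fluorescence on a sequenced MiSeq flow cell with annealed Cy3 and quencher oligos, in 50 mM Na-HEPES pH 8.0, 25 mM NaCl, in 2.5 °C steps up to 60 °C. Bootstrapped two-state fits of normalised signals gave melting temperature and folding enthalpy. Four replicates were combined by inverse variance, and fitted temperatures were raised by 9.35 °C to match UV melts.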

[2] = melting temperature; fluorescence melt of hairpins on a sequencing array, two-state fit, raised by 9.35 °C to match UV melts; details: sodium 0.088 M
In short: as §1

Sequence | folding enthalpy [1] | Tm [2]
GATCCTGGTCAGGATC ((((((....)))))) | -41.8 kcal/mol | 55.5 °C
GGGTCGGGAAACTGACCC (((((.(....).))))) | -51.9 kcal/mol | 57.5 °C
GCGGGGCGAAAGCCTGGC ((..(((....)))..)) | -19.2 kcal/mol | 57.8 °C
GATCTTGTAAAGATC ((((((...)))))) | -43.5 kcal/mol | 53.8 °C
GTCGGAGGAAACCCCGAC (((((.(....).))))) | -33.3 kcal/mol | 53.8 °C
GCCATACGAAAGTAAGGC (((.(((....))).))) | -35.1 kcal/mol | 52.6 °C
GAGATACCGAAAGGTCTC (((..(((....)))))) | -15.6 kcal/mol | 34.3 °C
GTTGCGGGAAACCGTGAC ((..(((....)))..)) | -20.2 kcal/mol | 45.2 °C
ATGCAGAAATGCAT (((((....))))) | -24.1 kcal/mol | 46.2 °C
GGGGTCGGAAACGGCTCC ((.(.((....)).).)) | -42.8 kcal/mol | 49.6 °C
GACTCCGAAAGGAGCGTC ((((((....)))..))) | -13.4 kcal/mol | 49.9 °C
GTAAGCGAAAGCTGCTAC ((((((....)))..))) | -12.7 kcal/mol | 41 °C
GGGCTGCCGAAAGGCCCC (((..(((....)))))) | -16 kcal/mol | 46.2 °C
GCCCTGCGAAAGCTGAGC ((.(.((....)).).)) | -13.9 kcal/mol | 47.2 °C
GATCATTACCATGATC ((((((....)))))) | -35.3 kcal/mol | 46.8 °C
GAACACGAAAGTGGGTTC ((((((....)))..))) | -16.4 kcal/mol | 37.1 °C
GATCCGTGTGCGGATC ((((((....)))))) | -38.8 kcal/mol | 66.7 °C
GATCGACTTTCGATC ((((((...)))))) | -22.2 kcal/mol | 51.7 °C
GATCTAATATAGATC ((((((...)))))) | -28.6 kcal/mol | 38.8 °C
GATCCGCACCCGGATC ((((((....)))))) | -38.6 kcal/mol | 55.4 °C
GCTTGGCGAAAGCTATGC ((.(.((....)).).)) | -15.6 kcal/mol | 47.9 °C
GTAGGAGGAAACTCTTAC (((.(((....))).))) | -17.8 kcal/mol | 34.8 °C
GAAGCGGCGAAAGCCTTC (((..(((....)))))) | -10.2 kcal/mol | 28.5 °C

Sequence | folding enthalpy [1] | Tm [2]
GGCAACGAAAGTTAGCC ((((((....))).))) | -37.5 kcal/mol | 53.9 °C
GATCAGCGACCTGATC ((((((....)))))) | -31.3 kcal/mol | 47.4 °C
GACTACGAAAGTAATGTC ((((((....)))..))) | -15.7 kcal/mol | 34.3 °C
CGTTCGGAAACGATCACG ((((((....)))..))) | -13.9 kcal/mol | 30.9 °C
CGGTCTCGGAAACGACCG (((..(((....)))))) | -30 kcal/mol | 46.7 °C
GTCCCACGAAAGTGTGAC (((.(((....))).))) | -33 kcal/mol | 50.4 °C
GACCATGGAAACATGATC ((.((((....)))).)) | -23.2 kcal/mol | 35.4 °C
GCGGTTCGCCGC ((((....)))) | -23.3 kcal/mol | 64.5 °C
GATCGGAACCCGATC ((((((...)))))) | -44 kcal/mol | 54 °C
GATCGATTACTCGATC ((((((....)))))) | -47.6 kcal/mol | 51 °C
GCTTGCGGAAACGTAGGC ((.(.((....)).).)) | -11.7 kcal/mol | 38.6 °C
GATCGTGGGCACGATC ((((((....)))))) | -40.1 kcal/mol | 56.8 °C
GCATGAGGAAACTCATAC (.(((((....))))).) | -17.2 kcal/mol | 32.6 °C
GGGTAAGCGAAAGCTCCC (((..(((....)))))) | -20.6 kcal/mol | 47.8 °C
GATCATATTTATGATC ((((((....)))))) | -41.2 kcal/mol | 50.3 °C
GTGTGGGGAAACCCGCAC (((.(((....))).))) | -35.3 kcal/mol | 59.7 °C
CGGGCCCGGAAACGGCCG (((..(((....)))))) | -13.3 kcal/mol | 50.3 °C
GGCCACGGAAACGCGGCC ((((.((....)).)))) | -40.4 kcal/mol | 66.5 °C
GGAGGCGCGAAAGCGTCC (((..(((....)))))) | -8.65 kcal/mol | 47 °C
GATCGTAGACACGATC ((((((....)))))) | -39.8 kcal/mol | 54.2 °C
GGTGGCGAAAGCCGAACC ((((((....)))..))) | -14.9 kcal/mol | 45.3 °C
GTTGTTGGAAACAATGAC ((..(((....)))..)) | -13.9 kcal/mol | 38.5 °C
GCCTCCGAAAGGACGGGC ((((((....)))..))) | -24.5 kcal/mol | 48.6 °C

Sequence | folding enthalpy [1] | Tm [2]
GTTCAAGAAATTGAAC ((((((....)))))) | -29.2 kcal/mol | 45.1 °C
GATCAAAGACTTGATC ((((((....)))))) | -25.1 kcal/mol | 39.2 °C
GATCCTCATAAGGATC ((((((....)))))) | -34.4 kcal/mol | 52.6 °C
GGCGACGAAAGTCTGCC ((((((....))).))) | -36.6 kcal/mol | 59.2 °C
GGCATGCCGAAAGGCGCC (((..(((....)))))) | -16 kcal/mol | 57.5 °C
GATCCGGTTACGGATC ((((((....)))))) | -36.9 kcal/mol | 68.5 °C
GTTACCCGAAAGGGAAC (((.(((....)))))) | -17.1 kcal/mol | 43.7 °C
GCGTTCGAAAGAATTCGC ((((((....)))..))) | -26.6 kcal/mol | 36.2 °C
GATTCCCGAAAGGGGATC (((.(((....))).))) | -36.3 kcal/mol | 57.3 °C
GCCATCGAAAGATCGGGC ((((((....)))..))) | -25.1 kcal/mol | 41.6 °C
GGCCACGAAAGTGTCGCC ((((((....)))..))) | -21.3 kcal/mol | 50 °C
GGTTGGCGAAAGCCTACC (((.(((....))).))) | -25.3 kcal/mol | 59.6 °C
GCCTGGCGAAAGCCGAGC ((..(((....)))..)) | -13.5 kcal/mol | 49.5 °C
GATCTTTTTCAAGATC ((((((....)))))) | -33.6 kcal/mol | 42.3 °C
GCCGTCGGAAACGACAGC ((.((((....)))).)) | -16.6 kcal/mol | 53 °C
GTTCCCGAAAGGGAAAC ((((((....))).))) | -12.6 kcal/mol | 49.6 °C
GGCAGACGAAAGTCAGCC (((.(((....))).))) | -32.8 kcal/mol | 64.4 °C
GTTTTTGCGAAAGCAAAC (((..(((....)))))) | -11.9 kcal/mol | 35.2 °C
GTTGTCGAAAGACAAC ((((((....)))))) | -27.7 kcal/mol | 67.5 °C
GCGATGTATCGC ((((....)))) | -28.2 kcal/mol | 56.7 °C
GAAACGGGAAACCGTTTC (((((((....))))))) | -50.9 kcal/mol | 60.3 °C
CTGTGGAAACACAG (((((....))))) | -19.7 kcal/mol | 52.1 °C
GTGTTCGAAAGAAACAC ((((((....))).))) | -28.1 kcal/mol | 47.1 °C
